Measurements taken from ChEMBL document CHEMBL1255403, “Genetic dissection of azole resistance mechanisms in Candida albicans and their validation in a mouse model of disseminated infection” (2010).
Converted amounts (≈) assume the structure as drawn.

Tests used:
Assay type in all cases: functional
Candida albicans [1] = experiment: Antibacterial activity against Fluconazole resistant Candida albicans DSY3083 containing tac1delta/delta genotype by EUCAST standards based broth microdilution method
How it was run: (§1)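 Cells grew overnight in YEPD at 30°C and were diluted to 5 × 10^4 cells/ml in RPMI 1640 (MOPS 0.165 M, pH 7, 2% glucose, 1% DMSO). Drug from aqueous stock was 100-fold diluted. Plates ran 24 h at 35°C and were read at 450 nm. MIC was the concentration giving >50% OD decrease versus drug-free control.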

Candida albicans [2] = experiment: […] activity against Fluconazole resistant Candida albicans DSY3608 containing tac1delta/delta ERG11-1/ERG11-1 (TAC1-1) genotype by EUCAST standards based broth microdilution method sCandida albicans DSY294
Candida albicans [3] = experiment: Antibacterial activity against Fluconazole resistant Candida albicans DSY296 overexpressing multidrug transporter gene CDR1 and CDR2 and containing ERG11 G464S mutation by EUCAST standards based broth microdilution method; how it was run: as §1
Candida albicans [4] = experiment: […] activity against Fluconazole resistant Candida albicans DSY296 overexpressing multidrug transporter gene CDR1 and CDR2 and containing ERG11 G464S mutation by EUCAST standards based broth microdilution method relative to wildtype sCandida albicans DSY294
Candida albicans [5] = experiment: Antibacterial activity against Fluconazole resistant Candida albicans DSY3752 containing (TAC1-5/TAC1-5 ERG11-1/ERG11-1) genotype by EUCAST standards based broth microdilution method; how it was run: as §1
Candida albicans [6] = experiment: Antibacterial activity against Fluconazole resistant Candida albicans DSY3608 containing tac1delta/delta ERG11-1/ERG11-1 (TAC1-1) genotype by EUCAST standards based broth microdilution method; how it was run: as §1
Candida albicans [7] = experiment: Antibacterial activity against Fluconazole resistant Candida albicans DSY3083 containing tac1delta/delta genotype by EUCAST standards based broth microdilution method sCandida albicans DSY294
Candida albicans [8] = experiment: […] activity against Fluconazole resistant Candida albicans DSY3752 containing (TAC1-5/TAC1-5 ERG11-1/ERG11-1) genotype by EUCAST standards based broth microdilution method sCandida albicans DSY294
Candida albicans [9] = experiment: Antibacterial activity against Fluconazole resistant Candida albicans DSY3706 containing tac1delta/delta ERG11-1/ERG11-1 genotype by EUCAST standards based broth microdilution method; how it was run: as §1
Candida albicans [10] = experiment: Antibacterial activity against Fluconazole resistant Candida albicans DSY3606 containing tac1delta/delta ERG11-1/ERG11-1 (TAC1-5) genotype by EUCAST standards based broth microdilution method; how it was run: as §1
Candida albicans [11] = experiment: Antibacterial activity against azole-susceptible Candida albicans DSY294 by EUCAST standards based broth microdilution method; how it was run: as §1
Candida albicans [12] = experiment: Antibacterial activity against Fluconazole resistant Candida albicans DSY3604 containing tac1delta/delta ERG11-1/ERG11-5 genotype by EUCAST standards based broth microdilution method; how it was run: as §1
Candida albicans [13] = experiment: […] activity against Fluconazole resistant Candida albicans DSY3706 containing tac1delta/delta ERG11-1/ERG11-1 genotype by EUCAST standards based broth microdilution method sCandida albicans DSY294
Candida albicans [14] = experiment: Antibacterial activity against Fluconazole resistant Candida albicans DSY3604 containing tac1delta/delta ERG11-1/ERG11-5 genotype by EUCAST standards based broth microdilution method sCandida albicans DSY294
Candida albicans [15] = experiment: Antibacterial activity against Fluconazole resistant Candida albicans DSY3606 containing tac1delta/delta ERG11-1/ERG11-1 (TAC1-5) genotype by EUCAST standards based broth microdilution method sCandida albicans DSY294
Candida albicans [16] = experiment: (§2) Antibacterial activity against Fluconazole resistant Candida albicans DSY3083 containing tac1delta/delta genotype containing CIp10 to restore URA3 function infected in BALB/c mouse assessed as effect on infection outcome score administered intraperitoneally 1 hr post bacterial challenge measured 3 days post infection
How it was run: (§3)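 Intravenous infection of female BALB/c mice with a strain-specific inoculum. […] ED50 was derived from the 3-day infection outcome score at 72 h.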

Candida albicans [17] = experiment: (§4) Antibacterial activity against Fluconazole resistant Candida albicans DSY3083 containing tac1delta/delta genotype containing CIp10 to restore URA3 function infected in BALB/c mouse administered intraperitoneally 1 hr post bacterial challenge measured 3 days post infection
How it was run: (§5)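 Female BALB/c mice (18–22 g) infected i.v. with a saline suspension of NGY-grown yeast. The challenge inoculum was strain-specific, set by pilot dose-finding. […] Endpoint at 72 h. Median of ED50s from kidney burden, weight change and outcome score.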

Candida albicans [18] = experiment: (§6) Antibacterial activity against Fluconazole resistant Candida albicans DSY3083 containing tac1delta/delta genotype containing CIp10 to restore URA3 function infected in BALB/c mouse assessed as weight change administered intraperitoneally 1 hr post bacterial challenge measured 3 days post infection
Candida albicans [19] = experiment: Antibacterial activity against azole-susceptible Candida albicans DSY294 containing CIp10 to restore URA3 function infected in BALB/c mouse assessed as effect on infection outcome score administered intraperitoneally 1 hr post bacterial challenge measured 3 days post infection; how it was run: as §3
Candida albicans [20] = experiment: Antibacterial activity against Fluconazole resistant Candida albicans DSY3706 containing tac1delta/delta ERG11-1/ERG11-1 genotype infected in BALB/c mouse assessed as weight change administered intraperitoneally 1 hr post bacterial challenge measured 3 days post infection
How it was run: (§7)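 Female BALB/c mice (18 to 22 g) infected i.v. with saline suspension of C. albicans grown overnight in NGY medium. […] Percentage body weight change over 3 days; ED50 = dose reducing mean weight change below 50% of controls.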

Candida albicans [21] = experiment: as §2, with “DSY296 overexpressing multidrug transporter gene CDR1 and CDR2 and” for “DSY3083”, “ERG11 G464S mutation” for “tac1delta/delta genotype”; how it was run: as §3
Candida albicans [22] = experiment: Antibacterial activity against azole-susceptible Candida albicans DSY294 containing CIp10 to restore URA3 function infected in BALB/c mouse assessed as weight change administered intraperitoneally 1 hr post bacterial challenge measured 3 days post infection; how it was run: as §7
Candida albicans [23] = experiment: […] activity against Fluconazole resistant Candida albicans DSY3606 containing tac1delta/delta ERG11-1/ERG11-1 (TAC1-5) genotype infected in BALB/c mouse assessed as weight change administered intraperitoneally 1 hr post […] measured 3 days post infection
Candida albicans [24] = experiment: as §6, with “reduction in kidney microbial burden” for “weight change”
How it was run: (§8)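 At 72 h the left kidney was homogenised in saline and viable counts taken as log10 CFU/g. ED50 was the dose lowering the mean burden >1.5 log below controls.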

Candida albicans [25] = experiment: (§9) Antibacterial activity against azole-susceptible Candida albicans DSY294 containing CIp10 to restore URA3 function infected in BALB/c mouse assessed as reduction in kidney microbial burden administered intraperitoneally 1 hr post bacterial challenge measured 3 days post infection; how it was run: as §8
Candida albicans [26] = experiment: (§10) Antibacterial activity against Fluconazole resistant Candida albicans DSY3706 containing tac1delta/delta ERG11-1/ERG11-1 genotype infected in BALB/c mouse assessed as reduction in kidney microbial burden administered intraperitoneally 1 hr post bacterial challenge measured 3 days post infection; how it was run: as §8
Candida albicans [27] = experiment: (§11) Antibacterial activity against Fluconazole resistant Candida albicans DSY3706 containing tac1delta/delta ERG11-1/ERG11-1 genotype infected in BALB/c mouse assessed as effect on infection outcome score administered intraperitoneally 1 hr post bacterial challenge measured 3 days post infection; how it was run: as §3
Candida albicans [28] = experiment: as §6, with “DSY296 overexpressing multidrug transporter gene CDR1 and CDR2 and” for “DSY3083”, “ERG11 G464S mutation” for “tac1delta/delta genotype”
Candida albicans [29] = experiment: as §11, with “DSY3606” for “DSY3706”, “ERG11-1/ERG11-1 (TAC1-5)” for “ERG11-1/ERG11-1”; how it was run: as §3
Candida albicans [30] = experiment: as §9, with “Fluconazole resistant” for “azole-susceptible”, “DSY296 overexpressing multidrug transporter gene CDR1 and CDR2 and containing ERG11 G464S mutation” for “DSY294”; how it was run: as §8
Candida albicans [31] = experiment: as §4, with “DSY296 overexpressing multidrug transporter gene CDR1 and CDR2 and” for “DSY3083”, “ERG11 G464S mutation” for “tac1delta/delta genotype”; how it was run: as §5
Candida albicans [32] = experiment: as §10, with “DSY3606” for “DSY3706”, “ERG11-1/ERG11-1 (TAC1-5)” for “ERG11-1/ERG11-1”; how it was run: as §8
Candida albicans [33] = experiment: Antibacterial activity against Fluconazole resistant Candida albicans DSY3706 containing tac1delta/delta ERG11-1/ERG11-1 genotype infected in BALB/c mouse administered intraperitoneally 1 hr post bacterial challenge measured 3 days post infection; how it was run: as §5
Candida albicans [34] = experiment: Antibacterial activity against azole-susceptible Candida albicans DSY294 containing CIp10 to restore URA3 function infected in BALB/c mouse administered intraperitoneally 1 hr post bacterial challenge measured 3 days post infection; how it was run: as §5
Candida albicans [35] = experiment: Antibacterial activity against Fluconazole resistant Candida albicans DSY3606 containing tac1delta/delta ERG11-1/ERG11-1 (TAC1-5) genotype infected in BALB/c mouse administered intraperitoneally 1 hr post bacterial challenge measured 3 days post infection; how it was run: as §5

Compound	MIC (Candida albicans [1])	fold change (FC) (Candida albicans [2])	MIC (Candida albicans [3])	fold change (FC) (Candida albicans [4])	MIC (Candida albicans [5])	MIC (Candida albicans [6])	fold change (FC) (Candida albicans [7])	fold change (FC) (Candida albicans [8])	MIC (Candida albicans [9])	MIC (Candida albicans [10])	MIC (Candida albicans [11])	MIC (Candida albicans [12])	fold change (FC) (Candida albicans [13])	fold change (FC) (Candida albicans [14])	fold change (FC) (Candida albicans [15])	also measured
CC[C@@H]([C@H](C)O)n1ncn(-c2ccc(N3CCN(c4ccc(OC[C@@H]5CO[C@@](Cn6cncn6)(c6ccc(F)cc6F)C5)cc4)CC3)cc2)c1=O [POSACONAZOLE]	0.031 µg/mL (≈ 0.0442 µM)	1	0.25 µg/mL (≈ 0.357 µM)	8	0.25 µg/mL (≈ 0.357 µM)	0.031 µg/mL (≈ 0.0442 µM)	1	8	0.031 µg/mL (≈ 0.0442 µM)	0.25 µg/mL (≈ 0.357 µM)	0.0312 µg/mL (≈ 0.0445 µM)	0.031 µg/mL (≈ 0.0442 µM)	1	1	8	
CCC(C)n1ncn(-c2ccc(N3CCN(c4ccc(OCC5COC(Cn6cncn6)(c6ccc(Cl)cc6Cl)O5)cc4)CC3)cc2)c1=O (centres undefined) [ITRACONAZOLE]	0.031 µg/mL (≈ 0.0439 µM)	2	0.25 µg/mL (≈ 0.354 µM)	16	0.25 µg/mL (≈ 0.354 µM)	0.031 µg/mL (≈ 0.0439 µM)	2	16	0.0156 µg/mL (≈ 0.0221 µM)	0.125 µg/mL (≈ 0.177 µM)	0.0156 µg/mL (≈ 0.0221 µM)	0.031 µg/mL (≈ 0.0439 µM)	1	2	8	
OC(Cn1cncn1)(Cn1cncn1)c1ccc(F)cc1F [FLUCONAZOLE]	4 µg/mL (≈ 13.1 µM)	1	64 µg/mL (≈ 209 µM)		4 µg/mL (≈ 13.1 µM)	0.25 µg/mL (≈ 0.816 µM)	16	16	0.25 µg/mL (≈ 0.816 µM)	4 µg/mL (≈ 13.1 µM)	0.25 µg/mL (≈ 0.816 µM)	2 µg/mL (≈ 6.53 µM)	1	8	16	MIC (Candida albicans [16]): 10 µg/mL (≈ 32.7 µM); MIC (Candida albicans [17]): 10 µg/mL (≈ 32.7 µM); MIC (Candida albicans [18]): 10 µg/mL (≈ 32.7 µM); MIC (Candida albicans [19]): 3.5 µg/mL (≈ 11.4 µM); MIC (Candida albicans [20]): 1 µg/mL (≈ 3.27 µM); MIC (Candida albicans [21]): 200 µg/mL (≈ 653 µM); MIC (Candida albicans [22]): 1 µg/mL (≈ 3.27 µM); MIC (Candida albicans [23]): 120 µg/mL (≈ 392 µM); MIC (Candida albicans [24]): 10 µg/mL; MIC (Candida albicans [25]): 10 µg/mL; MIC (Candida albicans [26]): 3.5 µg/mL; MIC (Candida albicans [27]): 3.5 µg/mL (≈ 11.4 µM); MIC (Candida albicans [28]): 120 µg/mL (≈ 392 µM); MIC (Candida albicans [29]): 120 µg/mL (≈ 392 µM); MIC (Candida albicans [30]): > 200 µg/mL; MIC (Candida albicans [31]): 200 µg/mL (≈ 653 µM); MIC (Candida albicans [32]): 120 µg/mL; MIC (Candida albicans [33]): 3.5 µg/mL (≈ 11.4 µM); MIC (Candida albicans [34]): 3.5 µg/mL (≈ 11.4 µM); MIC (Candida albicans [35]): 120 µg/mL (≈ 392 µM)
C[C@@H](c1ncncc1F)[C@](O)(Cn1cncn1)c1ccc(F)cc1F [VORICONAZOLE]	0.125 µg/mL (≈ 0.358 µM)	1	2 µg/mL (≈ 5.73 µM)	256	0.125 µg/mL (≈ 0.358 µM)	0.0078 µg/mL (≈ 0.0223 µM)	16	16	0.0078 µg/mL (≈ 0.0223 µM)	0.125 µg/mL (≈ 0.358 µM)	0.0078 µg/mL (≈ 0.0223 µM)	0.0625 µg/mL (≈ 0.179 µM)	1	8	16	
